Measured values taken from ChEMBL document CHEMBL1133087, “Radioiodinated N-(2-diethylaminoethyl)benzamide derivatives with high melanoma uptake: structure-affinity relationships, metabolic fate, and intracellular localization” (J Med Chem, 2000).

What was measured:
Mus musculus [1] = test: Biodistribution was studied by injecting intravenously into C57B1/6 mice bearing subcutaneously transplanted B16 melanoma after 6 hr.; type: ADME, organism-based; settings: in vivo, iv
Mus musculus [2] = test: Biodistribution was studied by injecting intravenously into C57B1/6 mice bearing subcutaneously transplanted B16 lung after 6 hr.; type: ADME, organism-based; settings: in vivo, iv
Mus musculus [3] = test: Biodistribution was studied by injecting intravenously into C57B1/6 mice bearing subcutaneously transplanted B16 kidney after 1 hr.; type: ADME, organism-based; settings: in vivo, iv
Mus musculus [4] = test: Biodistribution was studied by injecting intravenously into C57B1/6 mice bearing subcutaneously transplanted B16 […] after 6 hr.; type: ADME, organism-based; settings: in vivo, iv
Mus musculus [5] = test: Biodistribution was studied by injecting intravenously into C57B1/6 mice bearing subcutaneously transplanted B16 melanoma after 1 hr.; type: ADME, organism-based; settings: in vivo, iv
Mus musculus [6] = test: Biodistribution was studied by injecting intravenously into C57B1/6 mice bearing subcutaneously transplanted B16 kidney after 6 hr.; type: ADME, organism-based; settings: in vivo, iv
Mus musculus [7] = test: Biodistribution was studied by injecting intravenously into C57B1/6 mice bearing subcutaneously transplanted B16 muscle after 1 hr.; type: ADME, organism-based, Muscle tissue; settings: in vivo, iv
Mus musculus [8] = test: Biodistribution was studied by injecting intravenously into C57B1/6 mice bearing subcutaneously transplanted B16 brain after 1 hr.; type: ADME, organism-based; settings: in vivo, iv
Mus musculus [9] = test: Biodistribution was studied by injecting intravenously into C57B1/6 mice bearing subcutaneously transplanted B16 brain after 6 hr.; type: ADME, organism-based; settings: in vivo, iv
Mus musculus [10] = test: Biodistribution was studied by injecting intravenously into C57B1/6 mice bearing subcutaneously transplanted B16 blood after 6 hr.; type: ADME, organism-based; settings: in vivo, iv
Mus musculus [11] = test: Biodistribution was studied by injecting intravenously into C57B1/6 mice bearing subcutaneously transplanted B16 heart after 6 hr.; type: ADME, organism-based; settings: in vivo, iv
Mus musculus [12] = test: Biodistribution was studied by injecting intravenously into C57B1/6 mice bearing subcutaneously transplanted B16 spleen after 1 hr.; type: ADME, organism-based; settings: in vivo, iv
Mus musculus [13] = test: Biodistribution was studied by injecting intravenously into C57B1/6 mice bearing subcutaneously transplanted B16 muscle after 6 hr.; type: ADME, organism-based, Muscle tissue; settings: in vivo, iv
Mus musculus [14] = test: Biodistribution was studied by injecting intravenously into C57B1/6 mice bearing subcutaneously transplanted B16 heart after 1 hr.; type: ADME, organism-based; settings: in vivo, iv
Mus musculus [15] = test: Biodistribution was studied by injecting intravenously into C57B1/6 mice bearing subcutaneously transplanted B16 liver after 6 hr.; type: ADME, organism-based; settings: in vivo, iv
Mus musculus [16] = test: Biodistribution was studied by injecting intravenously into C57B1/6 mice bearing subcutaneously transplanted B16 lung after 1 hr.; type: ADME, organism-based; settings: in vivo, iv
Mus musculus [17] = test: Biodistribution was studied by injecting intravenously into C57B1/6 mice bearing subcutaneously transplanted B16 liver after 1 hr.; type: ADME, organism-based; settings: in vivo, iv
[18] = The lipophilicity was measured in an octanol/water system at pH 7.4.; type: physicochemical
Summary of the method: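 HPLC-purified no-carrier-added radioiodinated benzamide was added to 0.067 M phosphate buffer at pH 7.4 with an equal volume of 1-octanol. The mixture was vortexed to equilibrium, centrifuged and the phases separated. Each phase was γ-counted, with log P = log(cpm octanol/cpm buffer).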

Mus musculus [19] = test: Biodistribution was studied by injecting intravenously into C57B1/6 mice bearing subcutaneously transplanted B16 blood after 1 hr.; type: ADME, organism-based; settings: in vivo, iv
Mus musculus [20] = test: Amount of urinary radioactivity collected within 4 hr after iv injection into C57B1/6 mice was analyzed by RP-HPLC.; type: ADME, organism-based, Urine; settings: in vivo
Mus musculus [21] = test: Biodistribution was studied by injecting intravenously into C57B1/6 mice bearing subcutaneously transplanted B16 muscle after 24 hr.; type: ADME, organism-based, Muscle tissue; settings: in vivo, iv
Mus musculus [22] = test: Biodistribution was studied by injecting intravenously into C57B1/6 mice bearing subcutaneously transplanted B16 brain after 24 hr.; type: ADME, organism-based; settings: in vivo, iv
Mus musculus [23] = test: Biodistribution was studied by injecting intravenously into C57B1/6 mice bearing subcutaneously transplanted B16 lung after 24 hr.; type: ADME, organism-based; settings: in vivo, iv
Mus musculus [24] = test: Biodistribution was studied by injecting intravenously into C57B1/6 mice bearing subcutaneously transplanted B16 blood after 24 hr; type: ADME, organism-based; settings: in vivo, iv
Mus musculus [25] = test: Biodistribution was studied by injecting intravenously into C57B1/6 mice bearing subcutaneously transplanted B16 heart after 24 hr.; type: ADME, organism-based; settings: in vivo, iv
Mus musculus [26] = test: Biodistribution was studied by injecting intravenously into C57B1/6 mice bearing subcutaneously transplanted B16 spleen after 24 hr.; type: ADME, organism-based; settings: in vivo, iv
Mus musculus [27] = test: Biodistribution was studied by injecting intravenously into C57B1/6 mice bearing subcutaneously transplanted B16 kidney after 24 hr.; type: ADME, organism-based; settings: in vivo, iv
Mus musculus [28] = test: Biodistribution was studied by injecting intravenously into C57B1/6 mice bearing subcutaneously transplanted B16 liver after 24 hr.; type: ADME, organism-based; settings: in vivo, iv
Mus musculus [29] = test: Biodistribution was studied by injecting intravenously into C57B1/6 mice bearing subcutaneously transplanted B16 melanoma after 24 hr.; type: ADME, organism-based; settings: in vivo, iv

Row | Structure (SMILES) | ID/g (Mus musculus [1]) [%] | ID/g (Mus musculus [2]) [%] | ID/g (Mus musculus [3]) [%] | ID/g (Mus musculus [4]) [%] | ID/g (Mus musculus [5]) [%] | ID/g (Mus musculus [6]) [%] | ID/g (Mus musculus [7]) [%] | ID/g (Mus musculus [8]) [%] | ID/g (Mus musculus [9]) [%] | ID/g (Mus musculus [10]) [%] | ID/g (Mus musculus [11]) [%] | ID/g (Mus musculus [12]) [%] | ID/g (Mus musculus [13]) [%] | ID/g (Mus musculus [14]) [%] | ID/g (Mus musculus [15]) [%] | ID/g (Mus musculus [16]) [%] | ID/g (Mus musculus [17]) [%] | logD [18] | ID/g (Mus musculus [19]) [%] | ID (Mus musculus [20]) [%] | further results
1 | CCN(CC)CCNC(=O)c1cc(OC)ccc1I | 2.32 | 0.41 | 1.81 | 0.31 | 8.06 | 0.17 | 0.38 | 0.15 | 0.02 | 0.33 | 0.13 | 1.26 | 0.08 | 0.63 | 0.23 | 1.41 | 1.23 | 1.16 | 0.9 |  | 
2 | CCN(CC)CCNC(=O)c1ccc(NC(C)=O)c(I)c1 | 1.2 | 1.82 | 6.46 | 1.39 | 6.21 | 1.22 | 1.81 | 0.48 | 0.09 | 1.51 | 0.58 | 5.62 | 0.44 | 3.19 | 0.77 | 7.98 | 4.05 | 1.34 | 6.5 |  | 
3 | CCN(CC)CCNC(=O)c1cc(I)ccc1OC | 6.8 | 0.19 | 1.71 | 0.15 | 7.73 | 0.41 | 0.19 | 0.5 | 0.04 | 0.14 | 0.09 | 2.5 | 0.04 | 0.46 | 0.26 | 1.15 | 0.88 | 1.26 | 0.46 | 71 | 
4 | CCN(CC)CCNC(=O)c1cc(Br)c(N)c(I)c1OC | 16.48 | 2.07 | 4.53 | 1.84 | 16.61 | 2.08 | 0.94 | 0.64 | 0.15 | 1.86 | 0.94 | 5.06 | 0.43 | 1.91 | 9.61 | 3.16 | 11.32 | 1.81 | 2.32 | 34 | ID/g (Mus musculus [21]): 0.01%; ID/g (Mus musculus [22]): 0.02%; ID/g (Mus musculus [23]): 0.26%; ID/g (Mus musculus [24]): 0.19%; ID/g (Mus musculus [25]): 0.13%; ID/g (Mus musculus [26]): 0.38%; ID/g (Mus musculus [27]): 0.46%; ID/g (Mus musculus [28]): 4.54%; ID/g (Mus musculus [29]): 8.02%
5 | CCN(CC)CCNC(=O)c1cc(I)c(NC(C)=O)cc1OC | 23.32 | 3.02 | 5.09 | 2.09 | 21.87 | 1.97 | 1.37 | 0.62 | 0.19 | 2.56 | 1.05 | 6.55 | 0.44 | 2.1 | 9.86 | 5.53 | 8.03 | 1.78 | 3.3 | 16 | ID/g (Mus musculus [21]): 0.03%; ID/g (Mus musculus [22]): 0.02%; ID/g (Mus musculus [23]): 0.25%; ID/g (Mus musculus [24]): 0.21%; ID/g (Mus musculus [25]): 0.09%; ID/g (Mus musculus [26]): 0.17%; ID/g (Mus musculus [27]): 0.4%; ID/g (Mus musculus [28]): 3.72%; ID/g (Mus musculus [29]): 16.06%
6 | CCN(CC)CCNC(=O)c1cc(I)c(N)cc1OC | 6.92 | 1.06 | 6.89 | 1.57 | 4.66 | 3.95 | 0.61 | 0.18 | 0.08 | 0.85 | 0.45 | 2 | 0.28 | 1.17 | 3.43 | 3.12 | 4.92 | 1.62 | 1.93 |  | 
